Experimental data reported in article PMC4531836 (Molecular imaging and biology : MIB : the official …, 2015).
Several values for one entry are separate records, joined by “and”; a condition that tells them apart may be missing. Equal values may be shown once. Entries after “also recorded” stand apart in the source; their conditions may differ.

Tests used:
Type in all cases: in vivo, human
[1] = PET biodistribution in patients; settings: visual
Procedure, shortened: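 Patients fasted 4–6 h, then received about 320.6 MBq IV (specific activity 107.2 MBq/nmol). Mid-thigh-to-vertex 3D PET/CT with CT attenuation correction followed. Four sequential scans began at injection, at 1, 2, 4 and 4 min per bed. A fifth scan (4 min/bed) ran at 120 min. Two non-blinded nuclear-medicine readers reviewed images visually.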

prostate cancer = experiment: PET/CT tumor uptake
Procedure, shortened: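 Sequential PET/CT ran from injection (PET1–PET4), with PET5 at 120 min. Tumour sites were foci at PET5 with uptake above surrounding soft tissue or blood pool. SUVmax was normalised to lean body mass for up to five hottest lesions per patient, using automatic VOIs at 50% activity threshold. Tumour-to-reference ratio was lesion SUVmax over SUVmean of liver, blood pool or muscle.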

[2] = Safety / adverse events in patients with prostate cancer; settings: nine patients
Procedure, shortened: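 Nine patients received about 320.6 MBq IV after 4–6 h fasting. Vital signs and ECG were recorded before dosing, with pulse oximetry during scanning. Within 2 weeks before and after, they had history, examination, CBC with differential, metabolic panel (BUN, creatinine, alkaline phosphatase, bilirubin, transaminases) and ECG. Follow-up visit or contact came within 30 days. Events were graded by NCI CTCAE.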

[3] = Blood and plasma activity, plasma metabolites, urinary excretion
Procedure, shortened: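 Prostate cancer patients received about 320.6 MBq by slow IV push. Venous blood was drawn from the contralateral arm after PET2, PET4 and PET5, and 0.5 ml aliquots of blood and plasma were well-counted. Urine voided after PET4 and PET5 (about 110 and 160 min) was counted. For metabolites, plasma was acetonitrile-precipitated, spiked with unlabelled reference, and run on C18 radio-HPLC in 10% acetonitrile/90% triethylammonium phosphate pH 3.2 at 2 ml/min.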

Radiation dosimetry = experiment: Radiation dosimetry
Procedure, shortened: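 Four patients were analysed. Organ VOIs were drawn on longitudinal PET scans. Time-activity data were integrated by fitted single- or double-exponential functions, or numerically with single-exponential extrapolation. Residence times were scaled from CT-derived patient organ masses to reference masses. Absorbed doses used the MIRD S-value schema in OLINDA/EXM. The bladder model assumed 1.5 h voiding, and lens dose was taken as the photon dose to brain.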

Radiotracer uptake in the brain [1]: No radiotracer uptake
Red cell binding ([3]; 86 and 137 min post-injection): non-detectable
Red cell binding ([3]; 20 min post-injection): negligible
Average urinary excretion of the radiotracer ([3]; by 2 h post-injection): 11%
Urinary excretion of the radiotracer, range ([3]; by 2 h post-injection): 6–15%
Average urinary excretion of the radiotracer ([3]; by 3 h post-injection): 16%
Urinary excretion of the radiotracer, range ([3]; by 3 h post-injection): 8–21%
Absorbed dose (Radiation dosimetry; Adrenals): 3.11E-02 mGy/MBq
Res. time (Radiation dosimetry; Adrenals): 3.16E-04 (Bq-h)/Bq
Res. time (Radiation dosimetry; Bone marrow (spine)): 5.52E-02 (Bq-h)/Bq
Absorbed dose (Radiation dosimetry; Brain): 2.19E-03 mGy/MBq
Res. time (Radiation dosimetry; Brain): 4.74E-03 (Bq-h)/Bq
Absorbed dose (Radiation dosimetry; Breasts): 4.57E-03 mGy/MBq
Res. time (Radiation dosimetry; Gallbladder): 1.18E-03 (Bq-h)/Bq
Absorbed dose (Radiation dosimetry; Gallbladder wall): 1.44E-02 mGy/MBq
Res. time (Radiation dosimetry; Heart): 1.98E-02 (Bq-h)/Bq
Absorbed dose (Radiation dosimetry; Heart wall): 1.29E-02 mGy/MBq
Res. time (Radiation dosimetry; Heart wall): 6.24E-03 (Bq-h)/Bq
Absorbed dose (Radiation dosimetry; Kidneys): 0.0945 mGy/MBq and 9.45E-02 mGy/MBq
Res. time (Radiation dosimetry; Kidneys): 2.17E-01 (Bq-h)/Bq
Res. time (Radiation dosimetry; LLI): 4.06E-03 (Bq-h)/Bq
Absorbed dose (Radiation dosimetry; LLI wall): 1.05E-02 mGy/MBq
Absorbed dose (Radiation dosimetry; Lacrimal glands): 3.50E-02 mGy/MBq
Res. time (Radiation dosimetry; Lacrimal glands): 3.86E-04 (Bq-h)/Bq
Absorbed dose (Radiation dosimetry; Lens): 1.25E-03 mGy/MBq
Res. time (Radiation dosimetry; Lens): 4.32E-06 (Bq-h)/Bq
Absorbed dose (Radiation dosimetry; Liver): 0.0380 mGy/MBq and 3.80E-02 mGy/MBq
Res. time (Radiation dosimetry; Liver): 2.60E-01 (Bq-h)/Bq
Absorbed dose (Radiation dosimetry; Lungs): 1.08E-02 mGy/MBq
Res. time (Radiation dosimetry; Lungs): 3.70E-02 (Bq-h)/Bq
Absorbed dose (Radiation dosimetry; Muscle): 6.32E-03 mGy/MBq
Res. time (Radiation dosimetry; Muscle): 3.07E-01 (Bq-h)/Bq
Absorbed dose (Radiation dosimetry; Osteogenic cells): 9.58E-03 mGy/MBq
Absorbed dose (Radiation dosimetry; Ovaries (hypothetical, all-male cohort)): 8.89E-03 mGy/MBq
Absorbed dose (Radiation dosimetry; Pancreas): 2.44E-02 mGy/MBq
Res. time (Radiation dosimetry; Pancreas): 3.05E-03 (Bq-h)/Bq
Absorbed dose (Radiation dosimetry; Parotid glands): 2.68E-02 mGy/MBq
Res. time (Radiation dosimetry; Parotid glands): 1.19E-02 (Bq-h)/Bq
Absorbed dose (Radiation dosimetry; Red marrow): 0.01 mGy/MBq and 1.04E-02 mGy/MBq
Res. time (Radiation dosimetry; Remainder of body): 7.11E-01 (Bq-h)/Bq
Absorbed dose (Radiation dosimetry; Skin): 4.05E-03 mGy/MBq
Absorbed dose (Radiation dosimetry; Small intestine): 9.13E-03 mGy/MBq
Absorbed dose (Radiation dosimetry; Spleen): 1.85E-02 mGy/MBq
Res. time (Radiation dosimetry; Spleen): 2.07E-02 (Bq-h)/Bq
Res. time (Radiation dosimetry; Stomach): 1.07E-02 (Bq-h)/Bq
Absorbed dose (Radiation dosimetry; Stomach wall): 1.16E-02 mGy/MBq
Absorbed dose (Radiation dosimetry; Submandibular glands): 0.0387 mGy/MBq and 3.87E-02 mGy/MBq
Res. time (Radiation dosimetry; Submandibular glands): 6.95E-03 (Bq-h)/Bq
Absorbed dose (Radiation dosimetry; Testes): 1.01E-02 mGy/MBq
Res. time (Radiation dosimetry; Testes): 1.76E-03 (Bq-h)/Bq
Absorbed dose (Radiation dosimetry; Thymus): 5.56E-03 mGy/MBq
Absorbed dose (Radiation dosimetry; Thyroid): 8.56E-03 mGy/MBq
Res. time (Radiation dosimetry; Thyroid): 2.34E-04 (Bq-h)/Bq
Res. time (Radiation dosimetry; Total body): 1.96E+00 (Bq-h)/Bq
Res. time (Radiation dosimetry; ULI): 2.20E-02 (Bq-h)/Bq
Absorbed dose (Radiation dosimetry; ULI wall): 1.67E-02 mGy/MBq
Res. time (Radiation dosimetry; Urinary bladder contents): 2.60E-01 (Bq-h)/Bq
Absorbed dose (Radiation dosimetry; Urinary bladder wall, voiding interval 1.5 h): 0.0864 mGy/MBq and 8.64E-02 mGy/MBq
Absorbed dose (Radiation dosimetry; Uterus (hypothetical, all-male cohort)): 1.15E-02 mGy/MBq
Effective dose (Radiation dosimetry; four patients, OLINDA/EXM): 0.0165 mSv/MBq
Radiation dose in the whole body and radiosensitive organs (Radiation dosimetry; whole body, red marrow, gonads, breasts): ≤ 0.01 mGy/MBq
SMILES: O=C(O)CCC(NC(=O)NC(CCCCNC(=O)c1ccc([18F])nc1)C(=O)O)C(=O)O (stereo not drawn) [[^18F]DCFPyL, 2-(3-(1-carboxy-5-[(6-[^18F]fluoro-pyridine-3-carbonyl)-amino]-pentyl)-ureido)-pentanedioic acid]
SUVmax, individual lesions (prostate cancer; PET4 and PET5, approximately 1 and 2 h post-radiotracer injection): greater than 100
SUVmax, highest uptake at a site of primary disease (prostate cancer; PET5 (120 min post-injection)): 71.6
SUVmax, most avid bone lesions (prostate cancer; PET5 (120 min post-injection)): 102.0
SUVmax, most avid lymph node lesion (prostate cancer; PET5 (120 min post-injection)): 100.3
SUVmax in putative sites of prostate cancer (highest, some lesions) (prostate cancer; SUVmax normalized to lean body mass): > 100
Radiotracer-related adverse events with monitored heart rate or blood pressure [2]: no radiotracer-related adverse events
Adverse events ([2]; IV bolus average 320.6 MBq): No major radiotracer-specific adverse events; also recorded: safe to administer
Radiotracer metabolites in plasma (radio-HPLC) ([3]; three patients, up to 173 min post-injection): all plasma activities were in the form of unmetabolized radioligand; also recorded: no metabolism
